In ChEMBL document CHEMBL1139611, “Structure-activity relationships of novel endomorphin-2 analogues with N-O turns induced by alpha-aminoxy acids” (Bioorg Med Chem Lett, 2005):

target: Delta-type opioid receptor (Rattus norvegicus, UniProt P33533); experiment: Inhibition of [3H]DPDPE binding to Opioid receptor delta 1 of rat brain membrane
Outline: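 Competition binding on Wistar rat brain synaptosomal P2 membranes in 50 mM Tris–HCl, pH 7.4. […] Delta sites were labelled with [3H]DPDPE (1 nM, Kd 2.75 nM) for 3 h at 25 °C. Nonspecific binding was taken with naloxone. Ki was derived by Cheng–Prusoff; values are means of ≥3 experiments.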

Delta-type opioid receptor, sequence (P33533 whole entry): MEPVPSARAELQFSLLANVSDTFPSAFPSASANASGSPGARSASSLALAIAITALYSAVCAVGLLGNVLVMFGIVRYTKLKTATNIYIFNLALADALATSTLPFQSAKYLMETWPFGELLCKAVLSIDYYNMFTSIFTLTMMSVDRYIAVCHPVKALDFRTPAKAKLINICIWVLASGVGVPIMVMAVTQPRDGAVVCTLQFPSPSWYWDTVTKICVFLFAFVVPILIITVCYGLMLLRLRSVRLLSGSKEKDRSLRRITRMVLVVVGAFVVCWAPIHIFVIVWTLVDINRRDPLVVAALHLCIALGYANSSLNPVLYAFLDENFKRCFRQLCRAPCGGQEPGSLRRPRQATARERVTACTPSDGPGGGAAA

Row | Structure (SMILES) | Ki [µM]
1 | NC(=O)[C@H](Cc1ccccc1)NC(=O)[C@@H](Cc1ccccc1)O/N=C/[C@@H]1CCCN1C(=O)[C@@H](N)Cc1ccc(O)cc1 | 37.1
2 | NC(=O)[C@H](Cc1ccccc1)NC(=O)[C@H](Cc1ccccc1)NC(=O)[C@H](Cc1ccccc1)NO[C@@H](N)Cc1ccc(O)cc1 | > 10
3 | NC(=O)[C@H](Cc1ccccc1)NC(=O)[C@H](Cc1ccccc1)NC(=O)[C@@H]1CCN(C(=O)[C@@H](N)Cc2ccc(O)cc2)C1 | 8.36
4 | NC(=O)[C@H](Cc1ccccc1)NC(=O)[C@H](Cc1ccccc1)O/N=C/[C@@H]1CCCN1C(=O)[C@@H](N)Cc1ccc(O)cc1 | 19.8
5 | NC(=O)[C@H](Cc1ccccc1)NC(=O)[C@H](Cc1ccccc1)NC(=O)[C@@H](Cc1ccccc1)NO[C@@H](N)Cc1ccc(O)cc1 | > 10
6 | NC(=O)[C@H](Cc1ccccc1)NC(=O)[C@@H](Cc1ccccc1)NO[C@@H]1CCCN1C(=O)[C@@H](N)Cc1ccc(O)cc1 | > 10
7 | NC(=O)[C@H](Cc1ccccc1)NC(=O)[C@H](Cc1ccccc1)NO[C@@H]1CCCN1C(=O)[C@@H](N)Cc1ccc(O)cc1 | > 10

target: Delta-type opioid receptor (Rattus norvegicus) (UniProt P33533); experiment: Percent inhibition of [3H]DPDPE binding to Opioid receptor delta 1 of rat brain membrane at 10 uM; set-up: scale not given: the % may be the effect or the level left
Sequence (P33533 whole entry): as above

Row | Structure (SMILES) | Activity [%]
8 | NC(=O)[C@H](Cc1ccccc1)NC(=O)[C@@H](Cc1ccccc1)NO[C@@H]1CCCN1C(=O)[C@@H](N)Cc1ccc(O)cc1 | 30
9 | NC(=O)[C@H](Cc1ccccc1)NC(=O)[C@H](Cc1ccccc1)NO[C@@H]1CCCN1C(=O)[C@@H](N)Cc1ccc(O)cc1 | 15

target: Mu-type opioid receptor (Rattus norvegicus) (UniProt P33535); experiment: Percent inhibition of [3H]-DAMGO binding to Opioid receptor mu 1 of rat brain membrane at 10 uM; set-up: scale not given: the % may be the effect or the level left
Sequence (P33535 whole entry): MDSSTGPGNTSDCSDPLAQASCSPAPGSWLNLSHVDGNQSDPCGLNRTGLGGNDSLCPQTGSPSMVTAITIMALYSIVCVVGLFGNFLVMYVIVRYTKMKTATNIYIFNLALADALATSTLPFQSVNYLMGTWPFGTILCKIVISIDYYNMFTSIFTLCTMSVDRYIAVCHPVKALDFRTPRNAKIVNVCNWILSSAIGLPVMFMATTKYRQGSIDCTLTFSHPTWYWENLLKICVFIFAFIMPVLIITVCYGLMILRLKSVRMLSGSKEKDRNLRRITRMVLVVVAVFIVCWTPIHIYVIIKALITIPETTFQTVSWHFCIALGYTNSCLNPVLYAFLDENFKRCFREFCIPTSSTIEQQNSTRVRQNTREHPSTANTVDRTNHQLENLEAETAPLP

Row | Activity [%] | Structure (SMILES)
10 | 22 | NC(=O)[C@H](Cc1ccccc1)NC(=O)[C@H](Cc1ccccc1)NC(=O)[C@@H](Cc1ccccc1)NO[C@@H](N)Cc1ccc(O)cc1

target: Opioid receptors; mu & delta (Rattus norvegicus) (UniProt P33533+P33535); experiment: Selectivity ratio of Opioid receptor delta 1 to Opioid receptor mu 1; type: protein assay
Sequence (P33533 whole entry, looked up): as the sequence (P33533 whole entry) above
Sequence (P33535 whole entry, looked up): as the sequence (P33535 whole entry) above

Row | Structure (SMILES) | Selectivity
11 | NC(=O)[C@H](Cc1ccccc1)NC(=O)[C@@H](Cc1ccccc1)O/N=C/[C@@H]1CCCN1C(=O)[C@@H](N)Cc1ccc(O)cc1 | 9
12 | NC(=O)[C@H](Cc1ccccc1)NC(=O)[C@H](Cc1ccccc1)NC(=O)[C@@H]1CCN(C(=O)[C@@H](N)Cc2ccc(O)cc2)C1 | 1020
13 | NC(=O)[C@H](Cc1ccccc1)NC(=O)[C@H](Cc1ccccc1)O/N=C/[C@@H]1CCCN1C(=O)[C@@H](N)Cc1ccc(O)cc1 | 4.1
14 | NC(=O)[C@H](Cc1ccccc1)NC(=O)[C@@H](Cc1ccccc1)NO[C@@H]1CCCN1C(=O)[C@@H](N)Cc1ccc(O)cc1 | > 17
15 | NC(=O)[C@H](Cc1ccccc1)NC(=O)[C@H](Cc1ccccc1)NO[C@@H]1CCCN1C(=O)[C@@H](N)Cc1ccc(O)cc1 | > 23

target: Delta-type opioid receptor (Rattus norvegicus) (UniProt P33533); experiment: Percent decrease of maximum binding towards Opioid receptor delta 1 in rat brain membrane using [3H]DPDPE at 10 uM concentration; type: cell membranes; set-up: scale not given: the % may be the effect or the level left

Row | Activity [%] | Structure (SMILES)
16 | 30 | NC(=O)[C@H](Cc1ccccc1)NC(=O)[C@H](Cc1ccccc1)NC(=O)[C@H](Cc1ccccc1)NO[C@@H](N)Cc1ccc(O)cc1
17 | 18 | NC(=O)[C@H](Cc1ccccc1)NC(=O)[C@H](Cc1ccccc1)NC(=O)[C@@H](Cc1ccccc1)NO[C@@H](N)Cc1ccc(O)cc1

target: T1, Mu-type opioid receptor (Rattus norvegicus, UniProt P33535); experiment: Inhibition of [3H]DAMGO binding to Opioid receptor mu 1 of rat brain membrane; na= No activity.
T1 sequence (P33535 whole entry): as above

Row | Ki | Structure (SMILES)
18 | Not Active | NC(=O)[C@H](Cc1ccccc1)NC(=O)[C@H](Cc1ccccc1)NC(=O)[C@H](Cc1ccccc1)NO[C@@H](N)Cc1ccc(O)cc1

target: T1, Mu-type opioid receptor; experiment: Inhibition of [3H]DAMGO binding to Opioid receptor mu 1 of rat brain membrane
Outline: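 Rat brain synaptosomal P2 membranes from Wistar rats in 50 mM Tris-HCl, pH 7.4. […] Nonspecific binding was defined with naloxone. Ki was derived by Cheng-Prusoff. Values are means of at least three experiments.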

Row | Structure (SMILES) | Ki [µM]
19 | NC(=O)[C@H](Cc1ccccc1)NC(=O)[C@@H](Cc1ccccc1)O/N=C/[C@@H]1CCCN1C(=O)[C@@H](N)Cc1ccc(O)cc1 | 4.04
20 | NC(=O)[C@H](Cc1ccccc1)NC(=O)[C@H](Cc1ccccc1)NC(=O)[C@@H]1CCN(C(=O)[C@@H](N)Cc2ccc(O)cc2)C1 | 0.00823
21 | NC(=O)[C@H](Cc1ccccc1)NC(=O)[C@H](Cc1ccccc1)O/N=C/[C@@H]1CCCN1C(=O)[C@@H](N)Cc1ccc(O)cc1 | 408
22 | NC(=O)[C@H](Cc1ccccc1)NC(=O)[C@H](Cc1ccccc1)NC(=O)[C@@H](Cc1ccccc1)NO[C@@H](N)Cc1ccc(O)cc1 | > 10
23 | NC(=O)[C@H](Cc1ccccc1)NC(=O)[C@@H](Cc1ccccc1)NO[C@@H]1CCCN1C(=O)[C@@H](N)Cc1ccc(O)cc1 | 0.6
24 | NC(=O)[C@H](Cc1ccccc1)NC(=O)[C@H](Cc1ccccc1)NO[C@@H]1CCCN1C(=O)[C@@H](N)Cc1ccc(O)cc1 | 0.434
